Assay results as given in ChEMBL document CHEMBL1287703, “Essential structural features of TNF-α lectin-like domain derived peptides for activation of amiloride-sensitive sodium current in A549 cells” (J Med Chem, 2010).
Active and inactive are the calls of the source. The calls are words filed in the database; no cut-off is given here. Where a SMILES comes first, the peptide text is derived from it. Bridges are numbered along the chain shown (N, C = ends).

Tests used:
Type in all cases: cell-based
A549 [1] = test: Activation of amiloride-sensitive epithelial sodium channel in human A549 cells up to 480 nM at holding potential -100 to + 100 mV by whole cell patch clamp technique
Outline: (§1)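 A549 cells (passages 80–90) were grown in DMEM/F12 with 10% FBS and 1% penicillin-streptomycin, then whole-cell patch-clamped at 19–22°C, 24–48 h after plating. After a 5 min equilibration, Eh was stepped from −100 to +100 mV in 20 mV steps, 1 min each. A 5 min control preceded cumulative bath peptide addition (3.5–480 nM final), with amiloride added at the end. EC50 was fitted at −100 mV.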

A549 [2] = test: Activation of amiloride-sensitive epithelial sodium channel in human A549 cells at 120 nM at holding potential -100 to + 100 mV by whole cell patch clamp technique; outline: as §1
A549 [3] = test: Activation of tetraethylammonium-sensitive potassium channel in human A549 cells at 120 nM at holding potential -100 mV by whole cell patch clamp technique

| Compound | Activity (A549 [1]) | Activity (A549 [2]) [%] | Activity (A549 [3]) [%] |
| --- | --- | --- | --- |
| C[C@@H]1NC(=O)CNC(=O)[C@H](CCC(=O)O)NC(=O)[C@@H]2CCCN2C(=O)[C@H]([C@H](C)O)NC(=O)[C@H](CCC(=O)O)NC(=O)[C@H](CCCNC(=N)N)NC(=O)[C@H](CCC(N)=O)NC(=O)CNC(=O)CCCNC(=O)CNC(=O)[C@H](Cc2ccc(O)cc2)NC(=O)[C@H](Cc2c[nH]c3ccccc23)NC(=O)[C@@H]2CCCN2C(=O)[C@H](CCCCN)NC(=O)[C@H](C)NC(=O)[C@H](CCC(=O)O)NC1=O | inactive | – | – |
| C[C@@H]1NC(=O)CNC(=O)[C@H](CCC(=O)O)NC(=O)[C@@H]2CCCN2C(=O)[C@H]([C@H](C)O)NC(=O)[C@H](CCC(=O)O)NC(=O)[C@H](CCCNC(=N)N)NC(=O)[C@H](CCC(N)=O)NC(=O)CNC(=O)CCCCCNC(=O)CNC(=O)[C@H](Cc2ccc(O)cc2)NC(=O)[C@H](Cc2c[nH]c3ccccc23)NC(=O)[C@@H]2CCCN2C(=O)[C@H](CCCCN)NC(=O)[C@H](C)NC(=O)[C@H](CCC(=O)O)NC1=O | inactive | – | – |
| C[C@@H]1NC(=O)CNC(=O)[C@H](CCC(=O)O)NC(=O)[C@@H]2CCCN2C(=O)[C@H]([C@H](C)O)NC(=O)[C@H](CCC(=O)O)NC(=O)[C@H](CCCNC(=N)N)NC(=O)[C@H](CCC(N)=O)NC(=O)CNC(=O)[C@@H](N)CSSC[C@@H](C(=O)O)NC(=O)[C@H](Cc2ccc(O)cc2)NC(=O)[C@H](Cc2c[nH]c3ccccc23)NC(=O)[C@@H]2CCCN2C(=O)[C@H](CCCCN)NC(=O)[C@H](C)NC(=O)[C@H](CCC(=O)O)NC1=O | – | 99.4 | 0.6 |
| C[C@@H]1NC(=O)CNC(=O)[C@H](C)NC(=O)[C@@H]2CCCN2C(=O)[C@H](C)NC(=O)[C@H](CCC(=O)O)NC(=O)[C@H](CCCNC(=N)N)NC(=O)[C@H](CCC(N)=O)NC(=O)CNC(=O)[C@@H](N)CSSC[C@@H](C(=O)O)NC(=O)[C@H](Cc2ccc(O)cc2)NC(=O)[C@H](Cc2c[nH]c3ccccc23)NC(=O)[C@@H]2CCCN2C(=O)[C@H](CCCCN)NC(=O)[C@H](C)NC(=O)[C@H](C)NC1=O (H-CGQREAPAGAAAKPWYC-OH; disulfide 1-17) | inactive | – | – |
| C[C@@H]1NC(=O)CNC(=O)[C@H](CCC(=O)O)NC(=O)[C@@H]2CCCN2C(=O)[C@H]([C@H](C)O)NC(=O)[C@H](CCC(=O)O)NC(=O)[C@H](CCCNC(=N)N)NC(=O)[C@H](CCC(N)=O)NC(=O)CNC(=O)CCCCCCNC(=O)[C@H](Cc2ccc(O)cc2)NC(=O)[C@H](Cc2c[nH]c3ccccc23)NC(=O)[C@@H]2CCCN2C(=O)[C@H](CCCCN)NC(=O)[C@H](C)NC(=O)[C@H](CCC(=O)O)NC1=O | inactive | – | – |
| C[C@@H]1NC(=O)CNC(=O)[C@H](CCC(=O)O)NC(=O)[C@@H]2CCCN2C(=O)[C@H]([C@H](C)O)NC(=O)[C@H](CCC(=O)O)NC(=O)[C@H](CCCNC(=N)N)NC(=O)[C@H](CCC(N)=O)NC(=O)[C@@H](N)CSSC[C@@H](C(=O)O)NC(=O)CNC(=O)CNC(=O)[C@H](CCCCN)NC(=O)[C@H](C)NC(=O)[C@H](CCC(=O)O)NC1=O | inactive | – | – |
